According to paper PMC10582660 (Clinical and Translational Science, 2023):
Where “and” joins values, the source holds several entries; their conditions need not be identical. Equal entries are not always repeated. Where two headings read alike, the source gives them in different places.

Assays:
[1] = format: in vivo, human
Summary of the method: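 Open-label fixed-sequence crossover in 16 healthy adults (8 male, 8 female), arms ≥7 days apart, fasted from midnight. Oral 60 mg test compound tablet with 240 mL water at 50°C (baseline) or brewed green tea. Acute: tea (one bag, 240 mL water, 80°C, 3 min, cooled to 50°C) given with dose, then at 4 and 8 h. Chronic: tea three times daily for 4 days, then day 5 as acute.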

[2] = Follow-up exploratory clinical study: raloxifene stool recovery; format: in vivo, human; settings: for Raloxifene dose recovery0–48h in stool, geometric mean (CV%): stool 0 to 48 h relative to dose
Summary of the method: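 Stool collected within 48 h pre-dose and all movements 0–24 and 24–48 h post-dose (water vs acute green tea arms), held at −20°C. Blended with water (1:2.5 by weight), stored at −80°C. Methanol/0.1% formic acid extraction with internal standards. 1×, 10× and 100× dilutions dried, reconstituted, quantified by UHPLC–MS/MS (calibration 0.06–400 nM). Recovery 0–48 h expressed as % of administered dose.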

OATP1B1 = biological target: T1, OATP1B1 (Homo sapiens, UniProt Q9Y6L6); test: Raloxifene as a substrate for uptake transporters; format: in vitro ADME; settings: raloxifene 1, 10 μM, 2, 20 min, two‐fold cutoff
T1 sequence (Q9Y6L6 1-691): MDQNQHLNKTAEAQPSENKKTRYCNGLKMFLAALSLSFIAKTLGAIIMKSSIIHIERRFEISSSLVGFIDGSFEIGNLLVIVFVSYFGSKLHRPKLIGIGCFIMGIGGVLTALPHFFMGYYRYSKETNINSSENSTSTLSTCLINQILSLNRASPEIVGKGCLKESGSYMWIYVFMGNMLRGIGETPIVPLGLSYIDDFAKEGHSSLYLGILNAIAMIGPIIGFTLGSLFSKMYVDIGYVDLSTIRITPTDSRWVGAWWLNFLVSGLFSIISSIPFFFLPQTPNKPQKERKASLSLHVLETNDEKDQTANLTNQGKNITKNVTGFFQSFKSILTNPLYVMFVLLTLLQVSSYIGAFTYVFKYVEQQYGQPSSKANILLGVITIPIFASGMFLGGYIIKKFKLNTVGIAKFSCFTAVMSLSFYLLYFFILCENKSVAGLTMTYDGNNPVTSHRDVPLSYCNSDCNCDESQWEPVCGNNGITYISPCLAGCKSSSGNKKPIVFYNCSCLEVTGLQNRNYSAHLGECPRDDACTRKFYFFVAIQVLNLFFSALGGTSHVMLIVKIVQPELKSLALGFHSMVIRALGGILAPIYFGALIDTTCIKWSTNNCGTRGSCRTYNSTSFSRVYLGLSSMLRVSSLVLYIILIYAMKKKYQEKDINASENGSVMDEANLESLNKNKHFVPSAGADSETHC
Summary of the method: (§1)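 Uptake of test compound (1 and 10 μM, 2 and 20 min) measured in transporter-expressing HEK293 or MDCKII cells or inside-out membrane vesicles. Run with positive-control probe substrates and inhibitors, plus empty-vector or untransfected control cells. Fold-accumulation relative to control cells judged against a two-fold cutoff for substrate status.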

OATP1B3 = biological target: T2, OATP1B3 (Homo sapiens, UniProt Q9NPD5); test: Raloxifene as a substrate for uptake transporters; format: in vitro ADME; settings: raloxifene 1, 10 μM, 2, 20 min, two‐fold cutoff
T2 sequence (Q9NPD5 1-702): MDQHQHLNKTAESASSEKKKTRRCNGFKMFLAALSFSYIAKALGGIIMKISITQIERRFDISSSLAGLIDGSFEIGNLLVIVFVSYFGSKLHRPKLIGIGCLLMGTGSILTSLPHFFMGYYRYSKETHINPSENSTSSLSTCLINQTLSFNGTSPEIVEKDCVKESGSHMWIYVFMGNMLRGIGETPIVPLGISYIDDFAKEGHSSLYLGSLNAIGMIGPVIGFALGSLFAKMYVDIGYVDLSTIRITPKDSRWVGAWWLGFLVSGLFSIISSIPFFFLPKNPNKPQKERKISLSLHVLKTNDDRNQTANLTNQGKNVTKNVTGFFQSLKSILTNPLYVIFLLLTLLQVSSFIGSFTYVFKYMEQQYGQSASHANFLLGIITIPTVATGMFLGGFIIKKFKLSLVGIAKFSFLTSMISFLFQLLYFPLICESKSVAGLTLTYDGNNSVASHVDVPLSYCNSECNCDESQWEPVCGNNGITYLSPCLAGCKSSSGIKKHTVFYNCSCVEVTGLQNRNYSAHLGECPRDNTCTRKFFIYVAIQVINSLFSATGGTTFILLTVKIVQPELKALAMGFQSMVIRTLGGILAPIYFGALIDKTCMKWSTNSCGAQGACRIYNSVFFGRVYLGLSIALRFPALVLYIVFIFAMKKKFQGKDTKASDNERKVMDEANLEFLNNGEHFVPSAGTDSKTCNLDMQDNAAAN
Summary of the method: as §1

OCT2 = biological target: T3, OCT2 (Homo sapiens, UniProt O15244); test: Raloxifene as a substrate for uptake transporters; format: in vitro ADME; settings: raloxifene 1, 10 μM, 2, 20 min, two‐fold cutoff
T3 sequence (O15244 1-555): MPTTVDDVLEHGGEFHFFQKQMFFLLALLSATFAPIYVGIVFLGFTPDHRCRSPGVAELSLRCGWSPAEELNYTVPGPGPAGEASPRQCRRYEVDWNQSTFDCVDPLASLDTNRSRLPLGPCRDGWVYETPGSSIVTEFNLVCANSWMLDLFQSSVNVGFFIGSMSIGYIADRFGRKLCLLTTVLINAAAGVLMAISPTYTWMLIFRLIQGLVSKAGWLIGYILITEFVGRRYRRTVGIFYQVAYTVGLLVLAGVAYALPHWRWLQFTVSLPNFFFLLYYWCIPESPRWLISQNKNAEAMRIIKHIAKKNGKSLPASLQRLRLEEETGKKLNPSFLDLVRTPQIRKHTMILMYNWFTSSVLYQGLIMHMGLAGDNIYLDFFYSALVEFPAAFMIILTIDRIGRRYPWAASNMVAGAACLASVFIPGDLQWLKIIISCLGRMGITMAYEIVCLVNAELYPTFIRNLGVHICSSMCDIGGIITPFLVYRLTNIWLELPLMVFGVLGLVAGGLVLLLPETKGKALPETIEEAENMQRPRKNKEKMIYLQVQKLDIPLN
Summary of the method: as §1

[3] = upon acute and chronic green tea administration

O=C(c1ccc(OCCN2CCCCC2)cc1)c1c(-c2ccc(O)cc2)sc2cc(O)ccc12 [Raloxifene, raloxifene, reference compound]
AUC0–48h green tea/baseline ratio (90% CI) ([1]; acute green tea vs baseline): 0.53 (0.43–0.64)
AUC0–96h green tea/baseline ratio (90% CI) ([1]; acute green tea vs baseline): 0.57 (0.46–0.70)
Cmax,1 green tea/baseline ratio (90% CI) ([1]; acute green tea vs baseline): 0.37 (0.28–0.50)
t 1/2 green tea/baseline ratio (90% CI) ([1]; acute green tea vs baseline): 0.95 (0.81–1.12)
AUC0–96h green tea/baseline ratio (90% CI) ([1]; acute green tea vs baseline, listed as raloxifene): 0.57
geometric mean green tea/baseline raloxifene AUC0–96h ratio ([1]; after both acute and chronic administration): ~ 0.60
half-life ([1]; both, human, plasma, oral, geometric mean terminal half‐life, unchanged upon acute and chronic green tea administration): ~24 h
Tmax ([1]; both, human, plasma, oral, median t max,1, unchanged upon acute and chronic green tea administration): ~2 h
AUC0–48h green tea/baseline ratio (90% CI) ([1]; chronic green tea vs baseline): 0.56 (0.43–0.72)
AUC0–96h green tea/baseline ratio (90% CI) ([1]; chronic green tea vs baseline): 0.66 (0.54–0.81)
Cmax,1 green tea/baseline ratio (90% CI) ([1]; chronic green tea vs baseline): 0.39 (0.24–0.64)
t 1/2 green tea/baseline ratio (90% CI) ([1]; chronic green tea vs baseline): 0.89 (0.75–1.04)
AUC0–96h green tea/baseline ratio (90% CI) ([1]; chronic green tea vs baseline, listed as raloxifene): 0.66
magnitude of the decrease in raloxifene AUC with green tea ([1]; main study): ~ 40%
tolerability ([1]; main study, 16 participants, no severe adverse events reported): well tolerated
AUC0–48h ratio [1, 3]: 0.53–0.56
Cmax,1 ratio [1, 3]: 0.37–0.39
Raloxifene dose recovery0–48h green tea/baseline ratio (90% CI) ([2]; acute green tea vs baseline): 1.05 (0.45–2.43)
Percentage change in raloxifene stool recovery ([2]; baseline to acute green tea, individual participants): −70% and 440% and −80% and 300% and 10% and −14%
Raloxifene stool recovery ([2]; baseline, individual participants no. 8, 11, 12, 16, 17, 18): 1.7% and 0.27% and 93.8% and 18.0% and 17.4% and 69.8%
Raloxifene dose recovery0–48h in stool, geometric mean (CV%) ([2]; acute green tea): 10.6 (103) %
Raloxifene dose recovery0–48h in stool, geometric mean (CV%) ([2]; baseline): 10.1 (115) %
fold‐accumulation (OATP1B1): 1.04–1.19
fold‐accumulation (OATP1B3): 1.56–1.70
fold‐accumulation (OCT2): 0.90–1.15
